Laboratory results reported in ChEMBL document CHEMBL2429794, “Tuning the antibacterial activity of amphiphilic neamine derivatives and comparison to paromamine homologues” (J Med Chem, 2013).
Converted amounts (≈) assume the structure as drawn.

Tests used:
[1] = system: Escherichia coli; assay: Antibacterial activity against Escherichia coli PAZ505H8101 expressing AAC6'-1B after 24 hrs by geometric microdilution method; assay type: functional
[2] = system: Staphylococcus aureus; assay: microbe, parasite or virus in culture; settings: ATCC 25923, 24 h
[3] = system: Escherichia coli; assay: microbe, parasite or virus in culture; settings: ATCC 25922, 24 h
[4] = system: Staphylococcus aureus; assay: Antibacterial activity against Staphylococcus aureus expressing aminoglycoside-[…] after 24 hrs by geometric microdilution method; assay type: functional
Outline: (§1)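 Broth cultures were incubated in plates at 37 °C, and growth was read as absorbance at 650 nm after 1, 4, 7 and 24 h. Ampicillin (16 mg/L) was the positive control and DMSO the negative control. Each MIC (μg/mL) is the average of at least three determinations.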

[5] = system: Klebsiella pneumoniae; assay: Antibacterial activity against Klebsiella pneumoniae ATCC 700603 after 24 hrs by geometric microdilution method; assay type: functional
[6] = system: Pseudomonas aeruginosa; assay: Antibacterial activity against Pseudomonas aeruginosa PA22 (PT629) expressing MexXY after 24 hrs by geometric microdilution method; assay type: functional
[7] = system: Acinetobacter lwoffii; assay: Antibacterial activity against Acinetobacter lwoffii ATCC 17925 after 24 hrs by geometric microdilution method; assay type: functional; settings: ATCC 17925, 24 h
[8] = system: Escherichia coli; assay: Antibacterial activity against Escherichia coli L58058.1 expressing ANT2''-1A after 24 hrs by geometric microdilution method; assay type: functional
[9] = system: Pseudomonas aeruginosa; assay: Antibacterial activity against Pseudomonas aeruginosa ATCC 27853 after 24 hrs by geometric microdilution method; assay type: functional
[10] = system: Staphylococcus aureus; assay: Antibacterial activity against 14- and 15-membered macrolide-resistant Staphylococcus aureus expressing MsrA efflux pump after 24 hrs by geometric microdilution method; assay type: functional; outline: as §1
[11] = system: Staphylococcus aureus; assay: Antibacterial activity against fluoroquinolone-resistant Staphylococcus aureus 1199B expressing NorA efflux pump after 24 hrs by geometric microdilution method; assay type: functional; outline: as §1
[12] = system: Staphylococcus aureus; assay: Antibacterial activity against Staphylococcus aureus expressing aminoglycoside-6'-N-acetyltransferase/2''-O-phosphoryltransferase after 24 hrs by geometric microdilution method; assay type: functional; outline: as §1
[13] = system: Staphylococcus aureus; assay: Antibacterial activity against vancomycin-resistant Staphylococcus aureus VRS2 after 24 hrs by geometric microdilution method; assay type: functional; outline: as §1
[14] = system: Acinetobacter lwoffii; assay: Antibacterial activity against Acinetobacter lwoffii AI.88-483 expressing APH3'-6A after 24 hrs by geometric microdilution method; assay type: functional
[15] = system: Pseudomonas aeruginosa; assay: Antibacterial activity against Pseudomonas aeruginosa F03 expressing AAC6'-2A after 24 hrs by geometric microdilution method; assay type: functional
[16] = system: Staphylococcus aureus; assay: Antibacterial activity against Staphylococcus aureus expressing aminoglycoside-3'-O-phosphoryltransferase after 24 hrs by geometric microdilution method; assay type: functional; outline: as §1
[17] = system: Staphylococcus aureus; assay: Antibacterial activity against healthcare-acquired methicillin-resistant Staphylococcus aureus ATCC 33592 after 24 hrs by geometric microdilution method; assay type: functional; outline: as §1

Compound	MIC ([1]; PAZ505H8101, 24 h) [µg/mL]	MIC [2] [µg/mL]	MIC [3] [µg/mL]	MIC [4] [µg/mL]	MIC ([5]; ATCC 700603, 24 h) [µg/mL]	MIC [6] [µg/mL]	MIC [7] [µg/mL]	MIC ([8]; L58058.1, 24 h) [µg/mL]	MIC ([9]; ATCC 27853, 24 h) [µg/mL]	MIC [10] [µg/mL]	MIC [11] [µg/mL]	MIC [12] [µg/mL]	MIC ([13]; VRS2, 24 h) [µg/mL]	MIC ([14]; AI.88-483, 24 h) [µg/mL]	MIC ([15]; F03, 24 h) [µg/mL]	MIC [16] [µg/mL]	MIC ([17]; ATCC 33592, 24 h) [µg/mL]	further results
NC[C@H]1O[C@H](O[C@H]2[C@H](O)[C@@H](OCc3cccc4ccccc34)[C@H](N)C[C@@H]2N)[C@H](N)[C@@H](OCc2cccc3ccccc23)[C@@H]1OCc1cccc2ccccc12	2 (≈ 2.69 µM)	1 (≈ 1.35 µM)	8 (≈ 10.8 µM)	4 (≈ 5.38 µM)	128 (≈ 172 µM)	8 (≈ 10.8 µM)	2 (≈ 2.69 µM)	16 (≈ 21.5 µM)	8 (≈ 10.8 µM)	2 (≈ 2.69 µM)	4 (≈ 5.38 µM)	4 (≈ 5.38 µM)	16 (≈ 21.5 µM)	128 (≈ 172 µM)	8 (≈ 10.8 µM)	2 (≈ 2.69 µM)	4 (≈ 5.38 µM)	–
CCCCCCCCCCCCCCCCCCO[C@@H]1[C@@H](N)[C@@H](O[C@H]2[C@H](O)[C@@H](OCCCCCCCCCCCCCCCCCC)[C@H](N)C[C@@H]2N)O[C@H](CN)[C@H]1O	> 128	> 128	> 128	256 (≈ 309 µM)	–	> 128	–	> 128	> 128	> 128	> 128	256 (≈ 309 µM)	> 128	–	> 128	128 (≈ 155 µM)	> 128	–
CCCCCCCCCCCCCCCCCCO[C@@H]1[C@@H](N)[C@@H](O[C@H]2[C@H](O)[C@@H](O)[C@H](N)C[C@@H]2N)O[C@H](CN)[C@H]1O	–	> 128	–	> 128	–	–	–	–	–	–	> 128	> 128	–	–	–	> 128	–	–
NC[C@H]1O[C@H](O[C@H]2[C@H](O)[C@@H](OCCCCc3ccc4ccccc4c3)[C@H](N)C[C@@H]2N)[C@H](N)[C@@H](OCCCCc2ccc3ccccc3c2)[C@@H]1OCCCCc1ccc2ccccc2c1	128 (≈ 147 µM)	> 128	128 (≈ 147 µM)	128 (≈ 147 µM)	–	128 (≈ 147 µM)	–	> 128	128 (≈ 147 µM)	128 (≈ 147 µM)	> 128	128 (≈ 147 µM)	> 128	–	128 (≈ 147 µM)	128 (≈ 147 µM)	> 128	–
N[C@H]1[C@@H](O[C@H]2[C@H](O)[C@@H](O)[C@H](N)C[C@@H]2N)O[C@H](CO)[C@@H](O)[C@@H]1O [PAROMAMINE]	> 128	32 (≈ 99 µM)	> 128	> 128	–	> 128	–	> 128	> 128	> 128	> 128	> 128	> 128	–	> 128	> 128	> 128	–
NCC[C@H](O)C(=O)N[C@@H]1C[C@H](N)[C@@H](O[C@H]2O[C@H](CN)[C@@H](O)[C@H](O)[C@H]2O)[C@H](O)[C@H]1O[C@H]1O[C@H](CO)[C@@H](O)[C@H](N)[C@H]1O [AMIKACIN]	64 (≈ 109 µM)	–	4 (≈ 6.83 µM)	–	0.5 (≈ 0.854 µM)	8 (≈ 13.7 µM)	0.5 (≈ 0.854 µM)	2 (≈ 3.42 µM)	2 (≈ 3.42 µM)	–	–	–	–	> 128	4 (≈ 6.83 µM)	–	–	–
GENTAMICIN	–	–	–	–	–	4	–	–	–	–	–	–	–	–	–	–	–	MIC [1]: 1 µg/mL; MIC [5]: 8 µg/mL; MIC [8]: 64 µg/mL; MIC [9]: 1 µg/mL; MIC [13]: 32 µg/mL; MIC [14]: 4 µg/mL; MIC [15]: > 128 µg/mL; MIC [17]: 1 µg/mL
CCCCCCCCCCCCCCCCCCO[C@@H]1[C@@H](O)[C@H](O[C@H]2O[C@H](CN)[C@@H](O)[C@H](O)[C@H]2N)[C@@H](N)C[C@H]1N	–	> 128	–	> 256	–	–	–	–	–	–	> 256	> 256	–	–	–	> 256	> 128	–
NC[C@H]1O[C@H](O[C@H]2[C@H](O)[C@@H](OCc3ccc4ccccc4n3)[C@H](N)C[C@@H]2N)[C@H](N)[C@@H](OCc2ccc3ccccc3n2)[C@@H]1OCc1ccc2ccccc2n1	> 128	128 (≈ 172 µM)	> 128	> 128	> 128	> 128	128 (≈ 172 µM)	> 128	> 128	–	> 128	128 (≈ 172 µM)	64 (≈ 85.8 µM)	> 128	> 128	64 (≈ 85.8 µM)	64 (≈ 85.8 µM)	–
